In PubChem BioAssay:
Active and inactive are the calls of the source.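 The calls were made as follows, unless noted: active = NADPH fluorescence slope more negative than the mean of all samples by about 3 SD, 99.7% confidence; inactive = the rest.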

Experiments:
[1] = inhibitors of TNFa-induced NFkB p65 translocation, primary screen, imaging, HUVEC, MLSMR starter and 10KST1 sets (AID 438;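 active = inhibition above 20% together with a positive visual image hit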;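 also: compound added about 3h40 before a 20 min TNFalpha stimulation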;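 as to inhibition: signal is the nuclear over cytoplasmic p65 intensity ratio per well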); settings: HUVEC TNFa-induced p65 nuclear translocation; cell count: measured here: nuclei count (cytotoxicity indicator), at 2.08 µM; inhibition: at 2 µM, stronger effect = higher value, 0% TNFa-plus-vehicle, 100% no-TNFa wells
[2] = inhibitors of mutant huntingtin aggregation, primary screen, imaging, exon1htt(103Q)mCFP cells, high-content imaging (AID 483;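 active = visual image review flags a hit and inhibition of aggregation exceeds 20%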;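 also: compound exposure lasted 3 days before fixation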;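 as to nuclei count: percent of the per-plate median nuclei count of sample wells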); settings: exon1htt(103Q)mCFP cell line, aggregate imaging, at 2 µM; inhibition of aggregation: stronger effect = higher value; nuclei count: measured here: cell count, toxicity
[3] = inhibitors of E-selectin induction by TNFa, primary screen, imaging, HUVEC, immunofluorescence, MLSMR starter and 10KST1 sets (AID 487;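 active = visually confirmed hit in the image check and inhibition above 20%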;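 as to inhibition: signal is fraction of cell area covered by stained E-selectin grains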;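 as to nuclei count: 100% = median nuclei count of all wells on the same plate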); settings: HUVEC TNFalpha-induced E-selectin immunofluorescence imaging, at 2 µM; inhibition: stronger effect = higher value; nuclei count: measured here: cell number, toxicity
[4] = target: Voltage-gated potassium channel subunit beta-2 (Rattus norvegicus) (UniProt P62483); assay: KvBeta enzyme negative modulators, primary screen, biochemical, NADPH fluorescence (AID 622;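 active = fluorescence slope higher than the sample average by over 3 SD, cut at about -0.22 in these data, passing the limit was not always enough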;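 also: slope of raw intensity against log time taken from 70 to 1610 s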); settings: recombinant KvBeta, 4-cyanobenzaldehyde reduction, at 10 µM, stronger effect = higher value
Voltage-gated potassium channel subunit beta-2 (Rattus norvegicus), sequence (P62483 whole entry, looked up): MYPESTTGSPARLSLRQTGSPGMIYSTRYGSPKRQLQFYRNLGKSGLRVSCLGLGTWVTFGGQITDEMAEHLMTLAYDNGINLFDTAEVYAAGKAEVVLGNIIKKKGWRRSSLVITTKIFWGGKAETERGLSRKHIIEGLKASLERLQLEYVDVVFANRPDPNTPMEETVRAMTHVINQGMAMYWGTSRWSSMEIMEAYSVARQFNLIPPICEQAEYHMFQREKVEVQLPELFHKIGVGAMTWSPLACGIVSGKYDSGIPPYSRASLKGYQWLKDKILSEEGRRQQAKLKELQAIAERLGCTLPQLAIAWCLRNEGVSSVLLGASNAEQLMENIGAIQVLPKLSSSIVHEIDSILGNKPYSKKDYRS

[5] = target: Voltage-gated potassium channel subunit beta-2 (Rattus norvegicus) (UniProt P62483); assay: KvBeta positive modulators, primary screen, biochemical, NADPH fluorescence (AID 623); settings: Recombinant KvBeta, NADPH fluorescence decrease slope, 10 min; at 10 µM; stronger effect = lower value;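 also: fluorescence intensity change per second fitted from 20 to 320 s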
[6] = target: Muscarinic acetylcholine receptor M4 (Homo sapiens) (UniProt P08173); assay: compounds altering M4/GIRK thallium flux, either direction, primary screen, M4 allosteric agonist project, cell-based, HEK293 M4/GIRK, BTC-AM (AID 625;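 active = fluorescence slope after compound addition differing from the mean of all tested samples at 99.7% confidence, mostly higher but some lower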;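 also: thallium influx through GIRK channels coupled to M4 in HEK293 cells with BTC-AM dye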); settings: at 10 µM, actives lie on both sides
Muscarinic acetylcholine receptor M4 (Homo sapiens), sequence (P08173 whole entry, looked up): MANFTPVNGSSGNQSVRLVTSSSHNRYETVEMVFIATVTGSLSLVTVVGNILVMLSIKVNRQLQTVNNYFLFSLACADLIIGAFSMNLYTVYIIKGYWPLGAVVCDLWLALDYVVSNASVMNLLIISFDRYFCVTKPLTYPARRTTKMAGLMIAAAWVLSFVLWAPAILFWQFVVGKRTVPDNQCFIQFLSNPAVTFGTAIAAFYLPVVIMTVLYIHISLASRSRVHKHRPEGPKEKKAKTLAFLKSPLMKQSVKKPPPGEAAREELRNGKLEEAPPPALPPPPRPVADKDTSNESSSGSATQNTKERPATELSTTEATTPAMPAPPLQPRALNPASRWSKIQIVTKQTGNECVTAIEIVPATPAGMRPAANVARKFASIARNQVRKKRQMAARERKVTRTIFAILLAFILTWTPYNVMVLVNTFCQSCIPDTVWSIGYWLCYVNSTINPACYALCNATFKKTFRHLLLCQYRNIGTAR
Outline: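 Material: M4/GIRK1/GIRK2 stable HEK293 cell line. Medium: pH 7.3 thallium assay buffer. Dosing: single compound concentration, 10 µM final. Schedule: 1 h dye loading, 2 min kinetic read. Measured by: kinetic fluorescence with BTC-AM dye. Read-out: post-addition slope, 15–24 s, of baseline-normalized fluorescence. Benchmarks: carbachol and DMSO controls.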

[7] = inhibitors of Sendai virus-induced IRF3 signaling, primary screen, TLR/RLR signaling modifier project, cell-based, Sendai virus stimulus, luciferase, 10K MLSCN set (AID 602276;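 active = inhibition at or above 50% at 10 µM; inactive = inhibition below 50%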;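 also: firefly luciferase from ISG56 promoter only with Renilla not read in this screen; 0% = Sendai virus plus DMSO and 100% = medium plus DMSO without virus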); settings: HEK293 RL24 IRF3 luciferase reporter, at 10 µM, stronger effect = higher value
[8] = inhibitors of poly I:C-induced TLR3 signaling, primary screen, cell-based, poly I:C stimulus, luciferase, 10K MLSCN set (AID 602277;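 active = inhibition of the reporter signal at or above 50%; inactive = inhibition below 50%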); settings: HEK293-TLR3 RL24 IRF3 luciferase reporter, at 10 µM, stronger effect = higher value

Compound	cell count [1]	inhibition [1]	inhibition of aggregation [2]	nuclei count [2] [%]	inhibition [3]	nuclei count [3] [%]	fluorescence slope [4]	NADPH fluorescence slope [5]	fluorescence slope [6]	inhibition [7]	inhibition [8]
Cc1cccc2cc(C(c3nnnn3C(C)(C)C)N3CCN(C(=O)c4ccco4)CC3)c(=O)[nH]c12 (stereo not drawn)	283	-1.9% (inactive)	-6.7% (inactive)	96.1	-29.9% (inactive)	88.4	-0.439 (inactive)	-5.7e-05 (inactive)	0.00557 (inactive)	13.4% (inactive)	16% (inactive)
Cc1ccc(-c2cc(C(=O)N3CCCC3)no2)cc1	471	7.3% (inactive)	-20.5% (inactive)	19.5	-1.1% (inactive)	106	-0.585 (inactive)	1.3e-05 (inactive)	0.00612 (inactive)	-46.7% (inactive)	-130% (inactive)
Cc1nc(SCC#N)c2c(C)c(C)sc2n1	818	-4.3% (inactive)	-3.4% (inactive)	101	-84.3% (inactive)	118	-0.551 (inactive)	-2.7e-05 (inactive)	0.00593 (inactive)	10.7% (inactive)	-9.75% (inactive)
COc1ccc(-c2n[nH]c(C)c2-c2ccc(Cl)cc2)c(O)c1OC	403	-9.6% (inactive)	-24.2% (inactive)	104	-45.3% (inactive)	133	-0.529 (inactive)	-0.00026 (inactive)	0.00338 (inactive)	20.1% (inactive)	24.5% (inactive)
COc1ccc(Cl)cc1C(=O)n1nc(C)cc1C	346	-3.3% (inactive)	-15% (inactive)	106	-31% (inactive)	118	-0.355 (inactive)	-1.5e-05 (inactive)	0.00581 (inactive)	-16.7% (inactive)	-14.6% (inactive)
CC1=C(C#N)C(c2ccoc2)C(C(=O)OCc2ccccc2)=C(N)S1 (stereo not drawn)	482	1% (inactive)	-13.3% (inactive)	84.8	-90% (inactive)	102	-0.524 (inactive)	-0.000129 (inactive)	0.0045 (inactive)	9.67% (inactive)	11.7% (inactive)
O=C(c1ccco1)N1CCN(C(=O)C2CCN(S(=O)(=O)c3cccc4nsnc34)CC2)CC1	549	9.4% (inactive)	5.1% (inactive)	104	8.2% (inactive)	96.4	-0.468 (inactive)	0.000197 (inactive)	0.00637 (inactive)	8.36% (inactive)	18.1% (inactive)
COc1ccccc1NS(=O)(=O)c1ccc(NC(=O)c2nc3ncccn3n2)cc1	266	8.8% (inactive)	8.5% (inactive)	86.7	-14% (inactive)	93	-0.571 (inactive)	-7.6e-05 (inactive)	0.0057 (inactive)	17.6% (inactive)	13.9% (inactive)
O=C(CN1CCOCC1)N1CCN(C(=O)CN2CCOCC2)CC1	557	-51% (inactive)	-14% (inactive)	120	-63.9% (inactive)	120	-0.468 (inactive)	9.6e-05 (inactive)	0.00604 (inactive)	12.4% (inactive)	17.7% (inactive)
Cc1cc2c(c(=O)n1CCN(C)C)C(c1ccncc1)C(C#N)=C(N)O2 (stereo not drawn)	552	7.7% (inactive)	5% (inactive)	102	-74% (inactive)	155	-0.484 (inactive)	-1.3e-05 (inactive)	0.00498 (inactive)	5.86% (inactive)	8.13% (inactive)
COC(=O)CN(c1ccc2c(c1)OCO2)S(C)(=O)=O	356	-0.3% (inactive)	17.1% (inactive)	81.1	62.9% (inactive)	49.1	-0.482 (inactive)	-2.7e-06 (inactive)	0.00639 (inactive)	8.14% (inactive)	8.67% (inactive)
COc1ccc(C2C(=O)N(C3CCCCC3)CC(=O)N2Cc2ccco2)cc1 (stereo not drawn)	632	-15% (inactive)	-40.5% (inactive)	124	-26.6% (inactive)	101	-0.526 (inactive)	1.7e-05 (inactive)	0.00562 (inactive)	16.7% (inactive)	22.1% (inactive)
CCOC(=O)C(CC)Sc1ncnc2nc[nH]c12 (stereo not drawn)	351	1.9% (inactive)	-18.9% (inactive)	98.7	-46% (inactive)	123	-0.555 (inactive)	-2.8e-05 (inactive)	0.00496 (inactive)	3.43% (inactive)	5.34% (inactive)
CC(C)CCn1c(SCC#N)nc2c(sc3ccccc32)c1=O	718	-3.6% (inactive)	0.6% (inactive)	117	-60.1% (inactive)	119	-0.485 (inactive)	-2.4e-05 (inactive)	0.00662 (inactive)	6.8% (inactive)	14.8% (inactive)
CCOC(=O)Cn1nnnc1CN(Cc1ccc(OC)cc1)Cc1cc2cc(C)cc(C)c2[nH]c1=O	614	6.2% (inactive)	-1.3% (inactive)	117	-50.4% (inactive)	117	-0.595 (inactive)	-3.9e-05 (inactive)	0.00531 (inactive)	-8.1% (inactive)	-1.09% (inactive)
Cc1ccc(Cn2nnc3c(=O)n(CC(=O)NCC4CCCO4)cnc32)cc1 (stereo not drawn)	792	-13.6% (inactive)	-20.8% (inactive)	102	-51.5% (inactive)	98.4	-0.459 (inactive)	-4.1e-05 (inactive)	0.00672 (inactive)	9.27% (inactive)	18.9% (inactive)
CCOC(=O)C(CC)(CCC(=O)O)c1csc(N)n1 (stereo not drawn)	518	9.6% (inactive)	-2.8% (inactive)	91.6	14.4% (inactive)	98.1	-0.518 (inactive)	-3.9e-05 (inactive)	0.00527 (inactive)	13.6% (inactive)	18% (inactive)
COc1cc(C(N)=O)ccc1OCc1ccccc1	364	14% (inactive)	-5.1% (inactive)	107	-51.6% (inactive)	110	-0.472 (inactive)	-7.2e-06 (inactive)	0.00562 (inactive)	-12.9% (inactive)	-32.5% (inactive)
CC(C)(C)n1nnnc1C(c1cccc(C#N)c1)N1CCC(Cc2ccccc2)CC1 (stereo not drawn)	613	-13.9% (inactive)	30.1% (inactive)	81.1	-8% (inactive)	128	-0.571 (inactive)	-3.4e-05 (inactive)	0.00477 (inactive)	25.2% (inactive)	36.8% (inactive)
CC(C)CCNC(=O)NC(=O)CSc1nnc(-c2ccccc2F)n1N	572	0.4% (inactive)	-5.6% (inactive)	104	-223% (inactive)	178	-0.517 (inactive)	9.8e-05 (inactive)	0.00509 (inactive)	-9.04% (inactive)	-3.83% (inactive)
CCOC(=O)CSC1=Nc2ccccc2C2=NC(CC(=O)NCc3ccc(OC)cc3)C(=O)N12 (stereo not drawn)	463	-13.6% (inactive)	-2.2% (inactive)	64.2	-23.1% (inactive)	91.7	-0.476 (inactive)	-8e-06 (inactive)	0.00508 (inactive)	10.6% (inactive)	20.5% (inactive)
O=C(c1ccc(Cl)c(Cl)c1)N1CCOCC1	694	-9.1% (inactive)	-0.3% (inactive)	107	5.6% (inactive)	105	-0.568 (inactive)	-2.1e-05 (inactive)	0.00532 (inactive)	3.81% (inactive)	3.54% (inactive)
CCSc1nc2c(c(=O)n1CC)SC(C)C2 (stereo not drawn)	224	2.8% (inactive)	0.4% (inactive)	92.4	8.4% (inactive)	95	-0.401 (inactive)	-0.000126 (inactive)	0.00651 (inactive)	7.34% (inactive)	18.7% (inactive)
COCCN1CN(S(=O)(=O)c2ccccc2)c2nc3ccccc3nc21	307	8.3% (inactive)	-0.3% (inactive)	94.4	-47.3% (inactive)	160	-0.54 (inactive)	-0.000125 (inactive)	0.00322 (inactive)	13.6% (inactive)	17.4% (inactive)
O=c1cc(-c2ccco2)oc2ccc(Cl)cc12	286	-0.8% (inactive)	19.7% (inactive)	70	32.1% (inactive)	111	-0.568 (inactive)	-2.4e-05 (inactive)	0.00691 (inactive)	6.8% (inactive)	-71.7% (inactive)
NS(=O)(=O)c1ccc(NCc2c(F)cccc2Cl)cc1	300	-3% (inactive)	36.6% (inactive)	79.8	38.8% (inactive)	99.4	-0.515 (inactive)	-0.000161 (inactive)	0.00288 (inactive)	8.08% (inactive)	-2.77% (inactive)
Cc1cc2c(s1)c1cnn(CC(=O)NCCc3ccccc3)c(=O)c1n2C	279	17.5% (inactive)	-21.4% (inactive)	104	-76.9% (inactive)	102	-0.236 (inactive)	-7.6e-06 (inactive)	0.00662 (inactive)	15.1% (inactive)	-1.81% (inactive)
Nc1c(C2=NCCO2)nnn1Cc1ccccc1	612	4.2% (inactive)	19.4% (inactive)	79.3	-130% (inactive)	149	-0.597 (inactive)	-4.6e-05 (inactive)	0.00414 (inactive)	19.1% (inactive)	19.1% (inactive)
